The values that follow come from ChEMBL document CHEMBL1177711, “Novel quinolizidinyl derivatives as antiarrhythmic agents: 2. Further investigation” (J Med Chem, 2010).

The source made the active and inactive calls.

The subject of assay [1] is Aorta. Kind of assay: Vasorelaxant activity in potassium depolarized guinea pig aortic strip assessed as inhibition of calcium-induced contraction at 100 uM. It is filed as functional. The settings on record: Cavia porcellus.
A short description of assay [2]: Negative inotropic activity against potassium-induced contraction in guinea pig left atrium assessed as decrease in developed tension. The settings on record: Cavia porcellus, Cardiac atrium. The assay is classed as functional, tissue-based.
A short description of assay [3]: Negative chronotropic activity against potassium-induced contraction in guinea pig left atrium assessed as decrease atrial rate at 100 uM relative to control. The assay is classed as functional, Cavia porcellus, Cardiac atrium. Also on record: scale not given: the % may be the effect or the level left.
Assay [4] can be described thus: Negative inotropic activity against potassium-induced contraction in guinea pig left atrium assessed as decrease in developed tension at 50 uM relative to control. It is filed as functional, Cavia porcellus, Cardiac atrium. Details: scale not given: the % may be the effect or the level left.
The nature of assay [5]: Antiarrhythmic activity in sinusoidal alternating current-induced guinea pig left atrium assessed as increase in current strength at which extra beats occur at 0.5 uM measured every 30 mins. It is filed as functional, Cavia porcellus, Cardiac atrium. Summed up: (§1)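 Isolated guinea pig left atria, electrically driven at 1 Hz, were exposed to sinusoidal alternating current to induce arrhythmia. The read-out was the rise in the ac-arrhythmia threshold over concentrations up to 100 μM.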

Assay [6] is described as follows: Antiarrhythmic activity in sinusoidal alternating current-induced guinea pig left atrium assessed as increase in current strength at which extra beats occur measured every 30 mins. The assay is classed as functional, tissue-based. The settings on record: Cavia porcellus, Cardiac atrium, 0.5 h. Summed up: as §1
Assay [7] in a line: Antiarrhythmic activity in sinusoidal alternating current-induced guinea pig left atrium assessed as increase in current strength at which extra beats occur at 50 uM measured every 30 mins. The assay is classed as functional, Cavia porcellus, Cardiac atrium. Summed up:
as §1

Assay [8] can be described thus: Cardioprotective effect in Langendorff perfused guinea pig spontaneously beating […] assessed as duration of ventricular action potential at 10 uM (RVb = 140 to 161 +/- 2 to 8 ms). The assay is classed as functional, Cavia porcellus, Cardiac ventricle. Summed up: (§2)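 Whole guinea pig hearts were Langendorff-perfused and their ECG recorded at graded concentrations. Intervals read were PR (atrioventricular conduction time), QT (ventricular action potential duration) and QRS (intraventricular conduction time).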

Assay [9] is described as follows: Cardioprotective effect in Langendorff perfused guinea pig spontaneously beating […] assessed as duration of ventricular action potential at 1 uM (RVb = 140 to 161 +/- 2 to 8 ms). The assay is classed as functional, Cavia porcellus, Cardiac ventricle. Summed up:
as §2

Assay [10] can be described thus: Cardioprotective effect in Langendorff perfused guinea pig spontaneously beating […] assessed as atrioventicular conduction time at 1 uM (RVb = 50 to 55 +/- 1 to 4 ms). The assay is classed as functional. The settings on record: Cavia porcellus. Summed up:
as §2

Assay [11] is described as follows: Negative inotropic activity against potassium-induced contraction in guinea pig left atrium assessed as decrease in developed tension at 0.1 uM relative to control. It is filed as functional, Cavia porcellus, Cardiac atrium. Details: scale not given: the % may be the effect or the level left.
Assay [12] in a line: Cardioprotective effect in Langendorff perfused guinea pig spontaneously beating […] assessed as duration of ventricular action potential at 0.1 uM (RVb = 140 to 161 +/- 2 to 8 ms). The assay is classed as functional, Cavia porcellus, Cardiac ventricle. A digest of the protocol:
as §2

Assay [13] in a line: Cardioprotective effect in Langendorff perfused guinea pig spontaneously beating […] assessed as duration of ventricular action potential at 0.01 uM (RVb = 140 to 161 +/- 2 to 8 ms). The assay is classed as functional, Cavia porcellus, Cardiac ventricle. A digest of the protocol: as §2
The nature of assay [14]: Cardioprotective effect in Langendorff perfused guinea pig spontaneously beating […] assessed as duration of ventricular action potential at 0.001 uM (RVb = 140 to 161 +/- 2 to 8 ms). The assay is classed as functional, Cavia porcellus, Cardiac ventricle. Summed up:
as §2

The nature of assay [15]: Cardioprotective effect in Langendorff perfused guinea pig spontaneously beating […] assessed as intraventicular conduction time at 10 uM (RVb = 19 to 24 +/- 1 to 2 ms). It is filed as functional. The note with it: Cavia porcellus. A digest of the protocol:
as §2

Assay [16] can be described thus: Cardioprotective effect in Langendorff perfused guinea pig spontaneously beating […] assessed as intraventicular conduction time at 1 uM (RVb = 19 to 24 +/- 1 to 2 ms). It is filed as functional. The settings on record: Cavia porcellus. A digest of the protocol: as §2
The nature of assay [17]: Cardioprotective effect in Langendorff perfused guinea pig spontaneously beating […] assessed as intraventicular conduction time at 0.1 uM (RVb = 19 to 24 +/- 1 to 2 ms). The assay is classed as functional. The settings on record: Cavia porcellus. A digest of the protocol: as §2
Assay [18] is described as follows: Cardioprotective effect in Langendorff perfused guinea pig spontaneously beating […] assessed as intraventicular conduction time at 0.01 uM (RVb = 19 to 24 +/- 1 to 2 ms). The assay is classed as functional. The settings on record: Cavia porcellus. Summed up: as §2
Assay [19] in a line: Cardioprotective effect in Langendorff perfused guinea pig spontaneously beating […] assessed as intraventicular conduction time at 0.001 uM (RVb = 19 to 24 +/- 1 to 2 ms). The assay is classed as functional. The note with it: Cavia porcellus. Summed up: as §2
Assay [20] can be described thus: Cardioprotective effect in Langendorff perfused guinea pig spontaneously beating […] assessed as atrioventicular conduction time at 10 uM (RVb = 50 to 55 +/- 1 to 4 ms). The assay is classed as functional. The settings on record: Cavia porcellus. Summed up:
as §2

Assay [21] is described as follows: Cardioprotective effect in Langendorff perfused guinea pig spontaneously beating […] assessed as atrioventicular conduction time at 0.1 uM (RVb = 50 to 55 +/- 1 to 4 ms). It is filed as functional. The settings on record: Cavia porcellus. A digest of the protocol: as §2
The nature of assay [22]: Cardioprotective effect in Langendorff perfused guinea pig spontaneously beating […] assessed as atrioventicular conduction time at 0.01 uM (RVb = 50 to 55 +/- 1 to 4 ms). The assay is classed as functional. The settings on record: Cavia porcellus. Summed up:
as §2

Assay [23] in a line: Cardioprotective effect in Langendorff perfused guinea pig spontaneously beating […] assessed as atrioventicular conduction time at 0.001 uM (RVb = 50 to 55 +/- 1 to 4 ms). The note with it: Cavia porcellus. The assay is classed as functional. A digest of the protocol: as §2
Assay [24] has as its system Heart. Kind of assay: Cardioprotective effect in Langendorff perfused guinea pig spontaneously beating […] assessed as heart rat at 0.001 uM (RVb = 175 to 190 +/- 5 to 11 bpm). It is filed as functional, Cavia porcellus.
Assay [25] has as its system Heart. Kind of assay: Cardioprotective effect in Langendorff perfused guinea pig spontaneously beating […] assessed as heart rat at 0.01 uM (RVb = 175 to 190 +/- 5 to 11 bpm). The assay is classed as functional, Cavia porcellus.
For assay [26], the system named is Heart. The assay can be described thus: Cardioprotective effect in Langendorff perfused guinea pig spontaneously beating […] assessed as heart rat at 0.1 uM (RVb = 175 to 190 +/- 5 to 11 bpm). The assay is classed as functional, Cavia porcellus.
Assay [27] concerns Heart. Kind of assay: Cardioprotective effect in Langendorff perfused guinea pig spontaneously beating […] assessed as heart rat at 1 uM (RVb = 175 to 190 +/- 5 to 11 bpm). It is filed as functional, Cavia porcellus.
The test system of assay [28] is Heart. Kind of assay: Cardioprotective effect in Langendorff perfused guinea pig spontaneously beating […] assessed as heart rat at 10 uM (RVb = 175 to 190 +/- 5 to 11 bpm). The assay is classed as functional, Cavia porcellus.
Assay [29] is described as follows: Negative inotropic activity against potassium-induced contraction in guinea pig left atrium assessed as decrease in developed tension at 5 uM relative to control. Details: scale not given: the % may be the effect or the level left. It is filed as functional, Cavia porcellus, Cardiac atrium.
The nature of assay [30]: Antiarrhythmic activity in sinusoidal alternating current-induced guinea pig left atrium assessed as increase in current strength at which extra beats occur at 10 uM measured every 30 mins. The assay is classed as functional, Cavia porcellus, Cardiac atrium. A digest of the protocol: as §1
In assay [31] the test system is Aorta. The assay can be described thus: Negative inotropic activity in potassium depolarized guinea pig aortic strip assessed as inhibition of calcium-induced contraction at 1 uM. The assay is classed as functional, tissue-based. The settings on record: Cavia porcellus.
The species entered for assay [32] is Cavia porcellus. Kind of assay: Negative inotropic activity in guinea pig longitudinal smooth muscle assessed as inhibition of calcium-induced contraction at 1 uM. It is filed as functional.
The nature of assay [33]: Negative inotropic activity against potassium-induced contraction in guinea pig left atrium assessed as decrease in developed tension at 0.5 uM relative to control. It is filed as functional, Cavia porcellus, Cardiac atrium. Details: scale not given: the % may be the effect or the level left.
A short description of assay [34]: […] chronotropic activity against potassium-induced contraction in guinea pig left atrium assessed as decrease atrial rate at 100 uM relative to control. It is filed as functional, Cavia porcellus, Cardiac atrium. Details: scale not given: the % may be the effect or the level left.
The species entered for assay [35] is Cavia porcellus. Kind of assay: Agonist activity at muscarinic M2 receptor in guinea pig left atrium assessed as negative ionotropic activity in presence of carbachol. The assay is classed as functional, tissue-based. The note with it: Cardiac atrium.

Take `O=C(Cn1nc2ccccc2n1)NC[C@@H]1CCCN2CCCC[C@H]12`: the inhibition (usually the share of the control response that was lost under treatment) at 100 µM in the assay on Aorta [1] was 4%. The EC50 (in general, the concentration at which the effect is half-maximal) in assay [2] came to 35 nM. Further, the Activity is 34% in [3], 98% in [4] and 26% in [5].
For the molecule `Cc1cccc(C)c1NC(=O)CSC[C@@H]1CCCN2CCCC[C@H]12` [LUPINYLTHIOACETYLANILIDE], the Activity worked out at 30% in assay [3]; 67% in [7]; 168 ms in [8]; 164 ms in assay [9]; 48% in [11]; 157 ms in assay [12]. In addition, the Activity in assay [13] is 155 ms; in [14], 150 ms; in the assay with Heart [24], 181 bpm; with Heart [25] it was 175 bpm; in the assay with Heart [26] it was 171 bpm; in the assay with Heart [27], 166 bpm. Also, in the assay with Heart [28], the Activity came to 156 bpm. Moreover, in assay [6], the EC50 stood at 590 nM. For the same molecule, the AV conduction time was 55 ms in assay [10]; 60 ms in [20]; 53 ms in assay [21]; 51 ms in assay [22]; 52 ms in [23]. Besides, the intraventricular conduction time in assay [15] was 23 ms; in assay [16], 24 ms; in assay [17] it was 24 ms; in [18], 22 ms; in assay [19], 22 ms.
For the molecule `COc1cc(NC(C)=O)c(Cl)cc1C(=O)NC[C@@H]1CCCN2CCCC[C@H]12`, in the assay on Aorta [1], the inhibition at 100 µM was found to be 4%. The EC50 in [2] amounted to 18 nM; in assay [6], 240 nM. Also, the Activity in assay [3] was 6%; in [29] it was 93%; in assay [30] it was 84%; in assay [8], 155 ms; in assay [9] it was 152 ms; in assay [12] it was 150 ms. The Activity in assay [13] came out at 141 ms; in [14], 139 ms; with Heart [24] it was 172 bpm; in the assay on Heart [25] it was 170 bpm; in the assay with Heart [26] it was 168 bpm; in the assay on Heart [27], 167 bpm. The Activity in the assay on Heart [28] came out at 165 bpm. Moreover, the AV conduction time was 56 ms in assay [10]; 56 ms in [20]; 53 ms in assay [21]; 54 ms in [22]; 52 ms in assay [23]. In addition, the intraventricular conduction time in assay [15] was determined as 22 ms; in assay [16], 22 ms; in assay [17], 21 ms; in assay [18], 20 ms; in assay [19], 20 ms. The inhibition entry in the assay on Aorta [31] and in the assay filed under Cavia porcellus [32] was “inactive” each time.
For `COc1cc(C(=O)NC[C@@H]2CCCN3CCCC[C@H]23)cc(OC)c1OC`, the inhibition at 100 µM in the assay with Aorta [1] came to 7%. The EC50 was determined as 17 nM in [2] and 2620 nM in assay [6]. Moreover, the Activity in assay [33] is 79%; in assay [30], 56%; in assay [34], 11%.
On to `C[N+](C)(C)CCOC(N)=O`, for which, in the assay filed under Cavia porcellus [35], the inhibition result is “inactive”.
